Each structure is given as a SMILES string. Calls of active or inactive are those of the source. No cut-off for these calls is given here.

Series [1] in a line: Toxicity in NCG mouse xenografted with human TMD8 cells assessed as diarrhea at 30 mg/kg/day, ip measured for 13 days. Particulars: in vivo, 312 h. (In general: A xenograft is tissue or cells of one species grown in another, often human tumour cells in immunodeficient mice.)
The nature of series [2]: Oral bioavailability in CD-1 mouse at 10 mg/kg by LC-MS/MS analysis. Particulars: in vivo. Type of series: ADME, organism-based. In a few lines:
(§1)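 Male ICR (CD-1) mice (n = 9). Compound formulated in 5% DMSO + 5% Tween-80 in 90% saline and dosed 10 mg/kg po, 1 mg/kg ip or 1 mg/kg iv. Blood drawn from the jugular vein at set time points and held on ice. Plasma separated by centrifugation and stored at −80 °C before parameter derivation.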

Series [3] can be described thus: Half life in CD-1 mouse at 10 mg/kg, po by LC-MS/MS analysis. Type of series: ADME, organism-based. Particulars: in vivo. In a few lines: (§2)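 Compound formulated in 5% DMSO + 5% Tween-80 in 90% saline and given to male ICR (CD-1) mice (n = 9) at 10 mg/kg po, 1 mg/kg ip or 1 mg/kg iv. Blood was drawn via the jugular vein at set time points and held on ice. Plasma was separated by centrifugation and stored at −80 °C before PK parameters were derived.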

Series [4] deals with TMD8. The series can be described thus: Induction of apoptosis in human TMD8 cells assessed as late apoptotic cells at 5 uM measured after 24 hrs by Annexin V-FITC/ Propidium iodide staining based flow cytometry (reference value: 2.19%). Type of series: functional. In general terms: A flow cytometer gives signals particle by particle.
In series [5] the test system is TMD8. The series can be described thus: Induction of apoptosis in human TMD8 cells assessed as increase in cleaved caspase 3 level measured after 12 hrs by Western blot analysis. Type of series: functional, cell-based. In a few lines:
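HBL1, TMD8 or OCI-LY1 cells were exposed to DMSO or compound for 12 h. Cleaved PARP and caspase-3 were probed by western blot with HRP-conjugated secondary antibodies and chemiluminescent detection. Each lane held 20−75 μg total protein.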

A short description of series [6]: Induction of apoptosis in human HBL1 cells assessed as late apoptotic cells at 5 uM measured after 24 hrs by Annexin V-FITC/ Propidium iodide staining based flow cytometry (reference value: 4.77%). Type of series: functional.
In series [7] the target is T1, Nuclear factor NF-kappa-B complex (Homo sapiens) (UniProt Q00653+P19838+Q04206). The series can be described thus: Inhibition of NF-kappaB signalling in human HBL1 cells assessed as reduction in phosphorylation of IkappaB-alpha at 8 uM preincubated for 30 mins followed by proteosome inhibitor MG-132 addition and measured after 2 hrs by Western blot analysis. Type of series: cell-based. To be noted: time 2.5 hrs. In a few lines:
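HBL1 cells were pretreated with compound (4 and 8 μM) for 30 min, then given 10 μM MG-132 for 2 h. Phospho-IκBα, IκBα and RelB were probed by western blot, with β-actin as loading control. Each lane held 20−75 μg total protein, with chemiluminescent detection.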
For orientation: Immunoblotting shows a protein as a band on a membrane.

Series [8] is described as follows: Induction of apoptosis in human HBL1 cells assessed as late apoptotic cells at 2 uM measured after 24 hrs by Annexin V-FITC/ Propidium iodide staining based flow cytometry (reference value: 4.77%). The format is functional.
Series [9] deals with OCI-Ly1. The series can be described thus: Induction of apoptosis in human OCI-Ly1 cells assessed as early apoptotic cells at 5 uM measured after 24 hrs by Annexin V-FITC/ Propidium iodide staining based flow cytometry (reference value: 1.29%). The format is functional.
Series [10] deals with OCI-Ly1. The series can be described thus: Induction of apoptosis in human OCI-Ly1 cells assessed as dead cells at 2 uM measured after 24 hrs by Annexin V-FITC/ Propidium iodide staining based flow cytometry (reference value: 0.365%). Type of series: functional.
For series [11], the target named is T2, Mucosa-associated lymphoid tissue lymphoma translocation protein 1 (Homo sapiens, UniProt Q9UDY8).
T2 sequence (Q9UDY8 whole entry): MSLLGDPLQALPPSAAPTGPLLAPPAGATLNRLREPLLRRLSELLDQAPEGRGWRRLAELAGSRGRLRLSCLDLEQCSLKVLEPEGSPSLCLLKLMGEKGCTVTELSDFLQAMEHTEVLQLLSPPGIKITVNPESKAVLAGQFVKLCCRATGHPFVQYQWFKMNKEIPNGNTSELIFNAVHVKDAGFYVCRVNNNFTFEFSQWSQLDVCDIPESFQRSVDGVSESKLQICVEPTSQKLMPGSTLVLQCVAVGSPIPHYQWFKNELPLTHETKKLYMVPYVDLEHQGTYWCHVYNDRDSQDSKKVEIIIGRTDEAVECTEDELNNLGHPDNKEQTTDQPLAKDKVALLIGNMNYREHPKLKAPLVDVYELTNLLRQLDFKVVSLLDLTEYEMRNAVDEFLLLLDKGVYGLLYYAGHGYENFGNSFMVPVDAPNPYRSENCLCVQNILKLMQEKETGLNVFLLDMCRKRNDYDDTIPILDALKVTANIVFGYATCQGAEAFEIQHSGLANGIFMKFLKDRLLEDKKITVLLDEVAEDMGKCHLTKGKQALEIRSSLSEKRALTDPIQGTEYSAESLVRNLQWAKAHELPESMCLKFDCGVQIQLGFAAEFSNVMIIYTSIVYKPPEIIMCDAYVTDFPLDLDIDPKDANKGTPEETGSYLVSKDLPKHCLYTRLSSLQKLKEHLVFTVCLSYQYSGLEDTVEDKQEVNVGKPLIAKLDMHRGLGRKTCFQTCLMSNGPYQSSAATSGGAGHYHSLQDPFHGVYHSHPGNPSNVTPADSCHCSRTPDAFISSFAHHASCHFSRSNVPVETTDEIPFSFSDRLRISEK
The series can be described thus: Inhibition of N-terminal his-tagged GCN4 leucine zipper fused human MALT1 […] expressed in Escherichia coli using Ac-LVSR-AMC as substrate by HTS assay.

In series [12] the test system is TMD8. The series can be described thus: Induction of apoptosis in human TMD8 cells assessed as late apoptotic cells at 10 uM measured after 24 hrs by Annexin V-FITC/ Propidium iodide staining based flow cytometry (reference value: 2.19%). Type of series: functional.
The nature of series [13]: MRT (0 to t) in CD-1 mouse at 10 mg/kg, po by LC-MS/MS analysis. Type of series: ADME, organism-based. Particulars: in vivo. In a few lines: as §1
Series [14] in a line: Half life in CD-1 mouse at 1 mg/kg, iv by LC-MS/MS analysis. Type of series: ADME, organism-based. To be noted: in vivo. In a few lines:
as §2

Series [15] is described as follows: MRT (0 to t) in CD-1 mouse at 1 mg/kg, ip by LC-MS/MS analysis. Type of series: ADME, organism-based. Particulars: in vivo. In a few lines:
as §1

The target in series [16] is T1, Nuclear factor NF-kappa-B complex (Homo sapiens). In words: Inhibition of NF-kappab signaling in human TMD8 cells assessed as reduction in phosphorylation of IkappaB-alpha at 8 uM preincubated for 30 mins followed by MG-132 addition and measured after 2 hrs by Western blot analysis. The format is cell-based. Particulars: time 2.5 hrs. In a few lines:
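HBL1, TMD8 and OCI-LY1 cells pretreated 30 min with inhibitor (4 and 8 μM), then given 10 μM proteasome inhibitor MG-132 for 2 h. Lysates (20−75 μg protein) run on SDS-PAGE, blotted to PVDF and probed for RelB, IκBα and phospho-IκBα, with β-actin as loading control; HRP secondary, chemiluminescence detection.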

Series [17] deals with OCI-Ly1. In words: Induction of apoptosis in human OCI-Ly1 cells assessed as viable cells at 10 uM measured after 24 hrs by Annexin V-FITC/ Propidium iodide staining based flow cytometry (reference value: 97.8%). The format is functional. To be noted: read-out: Activity.
The nature of series [18]: Induction of apoptosis in human HBL1 cells assessed as dead cells at 10 uM measured after 24 hrs by Annexin V-FITC/ Propidium iodide staining based flow cytometry (reference value: 2.32%). Type of series: functional.
The test system of series [19] is TMD8. In words: Induction of apoptosis in human TMD8 cells assessed as viable cells at 5 uM measured after 24 hrs by Annexin V-FITC/ Propidium iodide staining based flow cytometry (reference value: 90.8%). The format is functional. Particulars: read-out: Activity.

T1 sequence (P19838 whole entry, looked up): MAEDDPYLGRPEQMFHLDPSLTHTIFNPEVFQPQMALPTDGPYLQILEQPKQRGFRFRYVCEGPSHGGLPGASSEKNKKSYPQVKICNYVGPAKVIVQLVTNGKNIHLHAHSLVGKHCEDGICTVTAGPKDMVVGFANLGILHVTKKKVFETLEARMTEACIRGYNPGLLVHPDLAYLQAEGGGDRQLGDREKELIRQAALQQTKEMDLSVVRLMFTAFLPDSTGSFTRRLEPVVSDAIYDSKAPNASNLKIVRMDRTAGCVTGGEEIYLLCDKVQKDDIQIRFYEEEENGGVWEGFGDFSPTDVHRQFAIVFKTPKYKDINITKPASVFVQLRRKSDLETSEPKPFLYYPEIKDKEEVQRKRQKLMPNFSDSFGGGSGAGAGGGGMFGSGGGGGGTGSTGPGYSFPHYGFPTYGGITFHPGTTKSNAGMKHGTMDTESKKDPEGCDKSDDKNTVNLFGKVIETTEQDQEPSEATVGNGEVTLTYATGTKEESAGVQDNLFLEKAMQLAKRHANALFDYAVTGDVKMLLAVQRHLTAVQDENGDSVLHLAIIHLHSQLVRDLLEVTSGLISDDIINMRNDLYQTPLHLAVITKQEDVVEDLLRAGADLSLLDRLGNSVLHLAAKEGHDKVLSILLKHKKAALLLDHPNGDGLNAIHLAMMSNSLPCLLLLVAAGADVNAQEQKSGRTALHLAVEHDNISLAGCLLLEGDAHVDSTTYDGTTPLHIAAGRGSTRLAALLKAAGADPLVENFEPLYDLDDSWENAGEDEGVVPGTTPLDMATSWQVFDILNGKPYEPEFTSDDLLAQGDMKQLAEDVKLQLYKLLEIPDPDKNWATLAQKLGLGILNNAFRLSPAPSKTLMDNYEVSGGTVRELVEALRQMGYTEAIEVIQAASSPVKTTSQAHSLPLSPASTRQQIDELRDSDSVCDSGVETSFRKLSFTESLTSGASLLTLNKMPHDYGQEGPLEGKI
T1 sequence (Q00653 whole entry, looked up): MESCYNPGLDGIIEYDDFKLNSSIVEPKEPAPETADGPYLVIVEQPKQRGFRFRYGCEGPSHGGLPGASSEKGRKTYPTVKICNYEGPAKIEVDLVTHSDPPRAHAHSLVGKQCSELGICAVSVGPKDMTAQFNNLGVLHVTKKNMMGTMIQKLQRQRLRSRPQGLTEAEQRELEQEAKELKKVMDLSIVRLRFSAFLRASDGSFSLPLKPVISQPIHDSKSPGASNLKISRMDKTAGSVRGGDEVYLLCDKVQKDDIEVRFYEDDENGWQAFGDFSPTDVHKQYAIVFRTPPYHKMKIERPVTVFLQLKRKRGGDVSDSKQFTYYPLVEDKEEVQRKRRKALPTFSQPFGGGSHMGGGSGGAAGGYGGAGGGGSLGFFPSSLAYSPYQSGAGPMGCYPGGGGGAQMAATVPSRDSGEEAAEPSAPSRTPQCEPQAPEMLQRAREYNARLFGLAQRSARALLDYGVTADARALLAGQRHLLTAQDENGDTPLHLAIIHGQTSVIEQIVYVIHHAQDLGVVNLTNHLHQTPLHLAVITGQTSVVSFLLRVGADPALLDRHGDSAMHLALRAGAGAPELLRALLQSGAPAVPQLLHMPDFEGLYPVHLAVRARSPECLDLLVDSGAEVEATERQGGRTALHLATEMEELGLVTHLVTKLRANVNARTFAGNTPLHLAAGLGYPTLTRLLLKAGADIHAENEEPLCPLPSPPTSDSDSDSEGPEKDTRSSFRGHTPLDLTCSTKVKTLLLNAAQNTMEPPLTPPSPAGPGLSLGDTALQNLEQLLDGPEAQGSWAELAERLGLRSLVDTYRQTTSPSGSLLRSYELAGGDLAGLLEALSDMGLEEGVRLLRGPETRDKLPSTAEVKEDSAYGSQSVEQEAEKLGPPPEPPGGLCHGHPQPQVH
T1 sequence (Q04206 whole entry, looked up): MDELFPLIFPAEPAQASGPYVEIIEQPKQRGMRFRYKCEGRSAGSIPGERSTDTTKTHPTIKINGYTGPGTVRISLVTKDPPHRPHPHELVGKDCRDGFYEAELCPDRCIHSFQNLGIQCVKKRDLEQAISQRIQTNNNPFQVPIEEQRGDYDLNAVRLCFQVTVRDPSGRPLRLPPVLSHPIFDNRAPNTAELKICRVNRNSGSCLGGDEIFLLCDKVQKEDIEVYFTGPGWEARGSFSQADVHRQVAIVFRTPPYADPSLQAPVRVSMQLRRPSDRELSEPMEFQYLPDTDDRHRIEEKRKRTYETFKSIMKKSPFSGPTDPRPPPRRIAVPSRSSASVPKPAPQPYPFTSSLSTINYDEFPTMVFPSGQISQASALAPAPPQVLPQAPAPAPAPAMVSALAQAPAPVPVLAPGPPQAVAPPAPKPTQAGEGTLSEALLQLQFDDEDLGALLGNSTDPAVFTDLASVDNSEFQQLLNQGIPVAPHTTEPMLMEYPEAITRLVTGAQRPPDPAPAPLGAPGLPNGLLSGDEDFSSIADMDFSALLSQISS

A word on the half-life: it is the time in which the quantity being followed falls by half. Low readings indicate fast loss, high ones slow loss. The term IC50 denotes the point on the concentration scale where inhibition reaches its midpoint. A lower IC50 goes with greater potency in that assay. What is called MRT last is a mean duration of stay, worked out from the concentration-time curve. `COc1ccc(OC)c(NC(=O)c2sc(=S)n(-c3ccc(C(F)(F)F)cc3)c2NC(=O)CCl)c1`: the Activity result in series [1] was “Non-Toxic”; in the series with TMD8 [4], 25.7%; with TMD8 [5], “Dose-Dependent Effect”; in series [6] it was 17.3%; in [8], 5.5%; with OCI-Ly1 [9] it was 1.6%. Besides, the Activity in the series with OCI-Ly1 [10] is given as 0.011%; with TMD8 [12], 42.7%; in series [18] it was 1.04%. For the same compound, the bioavailability in series [2] was 110%. Also, the half-life in series [3] is 2.83 h; in [14] it was 4.6 h. In addition, the inhibition entry in series [7] and in series [16] was “Active” throughout. In addition, the midpoint of inhibition in series [11], the IC50, lay at 5.3 µM. Besides, the MRT last worked out at 5.62 h in series [13] and 5.95 h in series [15]. For the same compound, the viability at 10 µM in the series with OCI-Ly1 [17] worked out at 95.5%. For the same compound, the viability at 5 µM in the series on TMD8 [19] was determined as 14.8%.

Values taken from ChEMBL document CHEMBL5032510, “Identification of Novel Fused Heteroaromatics-Based MALT1 Inhibitors by High-Throughput Screening to Treat B Cell Lymphoma” (J Med Chem, 2021).
